ChEMBL document CHEMBL3244213, “Synthesis of angiotensin II antagonists by incorporating alpha-methylalanine or O-methylthreonine residues in angiotension II analogues” (J Med Chem, 1977)
Calls of active or inactive are those of the source. No cut-off for these calls is given here. Non-standard residues stand in square brackets, D forms with d. Residues, ends and D or L forms follow the SMILES beside them. Sar = CNCC(=O)O

Experiments:
Rattus norvegicus [1] = assay: In vivo agonist activity at angiotensin 2 receptor in ganglion-blocked vagotomized rat assessed as pressor activity administered as single bolus dose relative to angiotensin-2; type: functional
How it was run: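 Vagotomized, ganglion-blocked rats; analogue given as a single injection and pressor response expressed as percent of angiotensin II ([Asp1,Ile5]angiotensin II = 100).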

Rattus norvegicus [2] = assay: In vivo agonist activity at angiotensin 2 receptor in ganglion-blocked vagotomized rat assessed as rise in blood pressure at 125 ng/kg/min compound infused for 3 mins; type: functional
Rattus norvegicus [3] = assay: In vivo agonist activity at angiotensin 2 receptor in ganglion-blocked vagotomized rat assessed as rise in blood pressure at 250 ng/kg/min compound infused for 3 mins; type: functional
Rattus norvegicus [4] = assay: In vivo agonist activity at angiotensin 2 receptor in ganglion-blocked vagotomized rat assessed as rise in blood pressure at 125 ng/kg/min compound infused for 10 mins; type: functional
Rattus norvegicus [5] = assay: In vivo agonist activity at angiotensin 2 receptor in ganglion-blocked vagotomized rat assessed as rise in blood pressure at 250 ng/kg/min compound infused for 10 mins; type: functional
Rattus norvegicus [6] = assay: In vivo agonist activity at angiotensin 2 receptor in ganglion-blocked vagotomized rat assessed as rise in blood pressure at 125 ng/kg/min compound infused for 30 mins; type: functional
How it was run: (§1)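 Vagotomized, ganglion-blocked rats given analogue by infusion (standard rate 250 ng/kg/min, some at 125 ng/kg/min); initial blood pressure rise recorded in mmHg over the 30-min infusion period.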

Rattus norvegicus [7] = assay: In vivo agonist activity at angiotensin 2 receptor in ganglion-blocked vagotomized rat assessed as rise in blood pressure at 250 ng/kg/min compound infused for 30 mins; type: functional; how it was run: as §1
Rattus norvegicus [8] = assay: In vivo non-competitive antagonist activity at angiotensin 2 receptor in ganglion-blocked vagotomized rat assessed as angiotensin-2 dose ratio at 125 ng/kg/min administered as an infusion; type: functional
How it was run: (§2)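 Vagotomized, ganglion-blocked rats infused with analogue at 125 or 250 ng/kg/min; antagonism of angiotensin II pressor response expressed as dose ratio.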

Rattus norvegicus [9] = assay: In vivo non-competitive antagonist activity at angiotensin 2 receptor in ganglion-blocked vagotomized rat assessed as angiotensin-2 dose ratio at 250 ng/kg/min administered as an infusion; type: functional; how it was run: as §2
[10] = Retardation factor of the compound using n-BuOH-AcOH-water at ratio of 4:1:5 as solvent system by thin layer chromatography; type: physicochemical; settings: buffer
[11] = Retardation factor of the compound using n-BuOH-pyridine-water at ratio of 10:2:5 as solvent system by thin layer chromatography; type: physicochemical; settings: buffer
[12] = Retardation factor of the compound using n-BuOH-pyridine-water at ratio of 65:35:35 as solvent system by thin layer chromatography; type: physicochemical; settings: buffer
[13] = Retardation factor of the compound using n-BuOH-pyridine-water at ratio of 65:35:65 as solvent system by thin layer chromatography; type: physicochemical; settings: buffer
Oryctolagus cuniculus [14] = organism: Oryctolagus cuniculus; assay: Agonist activity at angiotensin 2 receptor in rabbit aorta assessed as myotropic activity up to 1 uM/L relative to angiotensin-2; type: tissue-based
How it was run: (§3)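 Spirally cut isolated rabbit aortic strips; contractile (myotropic) activity of each analogue tested up to a maximum dose level of 10^-6 M/L.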

[15] = Competitive antagonist at angiotensin 2 receptor in rabbit aorta assessed as rightward shift in angiotensin-2 dose response curve for myotropic activity; type: tissue-based, Oryctolagus cuniculus
Oryctolagus cuniculus [16] = organism: Oryctolagus cuniculus; assay: Non-competitive antagonist at angiotensin 2 receptor in rabbit aorta assessed as inhibition of angiotensin-2 induced myotropic activity at > 1 uM/L; type: tissue-based
Oryctolagus cuniculus [17] = organism: Oryctolagus cuniculus; assay: Antagonist at angiotensin 2 receptor in rabbit aorta assessed as duration of action at 1 uM/L treated for 5 mins after angiotensin-2 challenge
How it was run: (§4)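 Spirally cut rabbit aortic strips challenged with a standard 10^-9 M/L angiotensin II dose, then incubated with 10^-6 M/L analogue for 5 min; analogue washed out of the bath and angiotensin II response retested at 5, 30, 60, 120 and 180 min.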

[18] = Retardation factor of the compound using n-BuOH-AcOH-water-pyridine at ratio of 30:6:24:20 as solvent system by thin layer chromatography; type: physicochemical; settings: buffer
[19] = Retardation factor of the compound using n-BuOH-AcOEt-AcOH-water at ratio of 1:1:1:1 as solvent system by thin layer chromatography; type: physicochemical; settings: buffer
[20] = Retardation factor of the compound using n-PrOH-water at ratio of 2:1 as solvent system by thin layer chromatography; type: physicochemical; settings: buffer
Oryctolagus cuniculus [21] = organism: Oryctolagus cuniculus; assay: Reversal antagonistic activity at angiotensin 2 receptor in rabbit aorta assessed as inhibition of angiotensin-2 induced myotropic activity at 1 uM/L measured at 1 hr following drug wash-out; type: tissue-based; how it was run: as §4
Felis catus [22] = organism: Felis catus; assay: Agonist activity at angiotensin 2 receptor in cat adrenal cortex assessed as secretory activity relative to angiotensin-2; type: tissue-based
Felis catus [23] = organism: Felis catus; assay: Agonist activity at angiotensin 2 receptor in cat adrenal medulla assessed as secretory activity relative to angiotensin-2; type: tissue-based
Oryctolagus cuniculus [24] = organism: Oryctolagus cuniculus; assay: Agonist activity at angiotensin 2 receptor in rabbit aorta assessed as myotropic activity relative to angiotensin-2; type: tissue-based; how it was run: as §3
[25] = Retardation factor of the compound using n-BuOH-AcOH-water at ratio of 4:1:1 as solvent system by thin layer chromatography; type: physicochemical; settings: buffer

CC[C@H](C)[C@H](NC(=O)[C@@H]1CCCN1C(=O)[C@H](Cc1c[nH]cn1)NC(=O)[C@@H](NC(=O)[C@H](Cc1ccc(O)cc1)NC(=O)[C@@H](NC(=O)[C@H](CCCN=C(N)N)NC(=O)CNC)C(C)C)[C@@H](C)OC)C(=O)O (H-[Sar]RVYT(Me)HPI-OH)
Activity (Rattus norvegicus [1]): 1.01%
Activity (Rattus norvegicus [2]): 11 mmHg
Activity (Rattus norvegicus [3]): 19 mmHg
Activity (Rattus norvegicus [4]): 16.82 mmHg
Activity (Rattus norvegicus [5]): 18.83 mmHg
Activity (Rattus norvegicus [6]): 19.8 mmHg
Activity (Rattus norvegicus [7]): 18.5 mmHg
Ratio (Rattus norvegicus [8]): 24.15
Ratio (Rattus norvegicus [9]): 50
Rf [10]: 0.35
Rf [11]: 0.08
Rf [12]: 0.25
Rf [13]: 0.25
Activity (Oryctolagus cuniculus [14]): 0.1%
pA2 [15]: 9.5
inhibition (Oryctolagus cuniculus [16]): Active
TIME (Oryctolagus cuniculus [17]): 2 h

CC[C@H](C)[C@H](NC(=O)[C@H](Cc1ccc(O)cc1)NC(=O)[C@@H](NC(=O)[C@H](CCCN=C(N)N)NC(=O)CNC)C(C)C)C(=O)N[C@@H](Cc1c[nH]cn1)C(=O)N1CCC[C@H]1C(=O)N[C@@H](C)C(=O)O
Activity (Rattus norvegicus [3]): 15.11 mmHg
Activity (Rattus norvegicus [5]): 16.88 mmHg
Activity (Rattus norvegicus [7]): 17.44 mmHg
Ratio (Rattus norvegicus [9]): 7.92
Activity (Oryctolagus cuniculus [14]): 0.5%
pA2 [15]: 8.61
inhibition (Oryctolagus cuniculus [16]): Active
TIME (Oryctolagus cuniculus [17]): 2 h

CC[C@H](C)[C@H](NC(=O)[C@H](Cc1ccc(O)cc1)NC(=O)[C@@H](NC(=O)CN(C)C(=O)CNC)C(C)C)C(=O)N[C@@H](Cc1c[nH]cn1)C(=O)N1CCC[C@H]1C(=O)N[C@H](C(=O)O)[C@@H](C)O (H-[Sar][Sar]VYIHPT-OH)
Activity (Rattus norvegicus [1]): 0%
Activity (Rattus norvegicus [3]): 3.16 mmHg
Activity (Rattus norvegicus [5]): 7 mmHg
Activity (Rattus norvegicus [7]): 11.66 mmHg
Ratio (Rattus norvegicus [9]): 1.93
Rf [10]: 0.46
Rf [18]: 0.63
Rf [19]: 0.75
Rf [11]: 0.24
Rf [12]: 0.43
Rf [20]: 0.76
Activity (Oryctolagus cuniculus [14]): 0%
pA2 [15]: 8.78
inhibition (Oryctolagus cuniculus [16]): Active
TIME (Oryctolagus cuniculus [17]): 3 h

CC[C@H](C)[C@H](NC(=O)[C@@H]1CCCN1C(=O)[C@H](Cc1c[nH]cn1)NC(=O)[C@@H](NC(=O)[C@H](Cc1ccc(O)cc1)NC(=O)[C@@H](NC(=O)[C@H](CCCN=C(N)N)NC(=O)CNC)C(C)C)[C@@H](C)CC)C(=O)O
Activity (Rattus norvegicus [1]): 1%
Activity (Rattus norvegicus [3]): 17.81 mmHg
Activity (Rattus norvegicus [5]): 18.27 mmHg
Activity (Rattus norvegicus [7]): 14.81 mmHg
Ratio (Rattus norvegicus [9]): 27.79
Activity (Oryctolagus cuniculus [14]): 1%
pA2 [15]: 9.17
inhibition (Oryctolagus cuniculus [16]): Active
TIME (Oryctolagus cuniculus [17]): 2 h

CNCC(=O)N[C@@H](CCCNC(=N)N)C(=O)N[C@H](C(=O)N[C@@H](Cc1ccc(O)cc1)C(=O)N[C@H](C(=O)N[C@@H](Cc1cnc[nH]1)C(=O)N1CCC[C@H]1C(=O)N[C@H](C(=O)O)[C@@H](C)OC)[C@@H](C)OC)C(C)C
Activity (Rattus norvegicus [1]): 0.46%
Activity (Rattus norvegicus [2]): 8.33 mmHg
Activity (Rattus norvegicus [4]): 13 mmHg
Activity (Rattus norvegicus [6]): 14.5 mmHg
Ratio (Rattus norvegicus [8]): 32.73
Rf [10]: 0.28
Rf [18]: 0.47
Rf [12]: 0.18
Activity (Oryctolagus cuniculus [14]): 0%
pA2 [15]: 9.5
inhibition (Oryctolagus cuniculus [16]): Active
TIME (Oryctolagus cuniculus [17]): 2 h

CC[C@H](C)[C@H](NC(=O)[C@H](Cc1ccc(O)cc1)NC(=O)[C@@H](NC(=O)[C@H](CCCNC(=N)N)NC(=O)C(C)(C)N)C(C)C)C(=O)N[C@@H](Cc1cnc[nH]1)C(=O)N1CCC[C@H]1C(=O)NC(C)(C)C(=O)O
Activity (Rattus norvegicus [1]): 0.24%
Activity (Rattus norvegicus [3]): 5.16 mmHg
Activity (Rattus norvegicus [5]): 8.5 mmHg
Activity (Rattus norvegicus [7]): 14.33 mmHg
Ratio (Rattus norvegicus [9]): 3.4
Rf [10]: 0.47
Rf [18]: 0.64
Rf [11]: 0.26
Rf [12]: 0.41
Rf [13]: 0.43
Rf [20]: 0.83
Activity (Oryctolagus cuniculus [14]): 0%
pA2 [15]: 7.22
inhibition (Oryctolagus cuniculus [16]): Active
TIME (Oryctolagus cuniculus [17]): 1 h
inhibition (Oryctolagus cuniculus [21]): Active

CC[C@H](C)[C@H](NC(=O)[C@H](Cc1ccc(O)cc1)NC(=O)[C@@H](NC(=O)[C@H](CCCNC(=N)N)NC(=O)CNC)C(C)C)C(=O)N[C@@H](Cc1cnc[nH]1)C(=O)N1CCC[C@H]1C(=O)N[C@H](C(=O)O)[C@@H](C)OC
Activity (Rattus norvegicus [1]): 0.48%
Activity (Rattus norvegicus [2]): 5.25 mmHg
Activity (Rattus norvegicus [3]): 13.82 mmHg
Activity (Rattus norvegicus [5]): 15.88 mmHg
Activity (Rattus norvegicus [6]): 8.75 mmHg
Activity (Rattus norvegicus [7]): 15.06 mmHg
Ratio (Rattus norvegicus [8]): 11.65
Ratio (Rattus norvegicus [9]): 62.52
Activity (Oryctolagus cuniculus [14]): 0.5%
pA2 [15]: 8.76
inhibition (Oryctolagus cuniculus [16]): Active
TIME (Oryctolagus cuniculus [17]): 2 h

CC[C@H](C)[C@H](NC(=O)[C@H](Cc1ccc(O)cc1)NC(=O)[C@@H](NC(=O)[C@H](CCCN=C(N)N)NC(=O)CNC)C(C)C)C(=O)N[C@@H](Cc1c[nH]cn1)C(=O)N1CCC[C@H]1C(=O)N[C@H](C(=O)O)[C@@H](C)O (H-[Sar]RVYIHPT-OH)
Activity (Felis catus [22]): 1%
Activity (Felis catus [23]): 0.1%
Activity (Oryctolagus cuniculus [24]): 0.5%
Activity (Rattus norvegicus [1]): 0.6%
Activity (Rattus norvegicus [3]): 9.46 mmHg
Activity (Rattus norvegicus [5]): 9.66 mmHg
Activity (Rattus norvegicus [7]): 9.2 mmHg
Ratio (Rattus norvegicus [9]): 26.91
Activity (Oryctolagus cuniculus [14]): 0.5%
pA2 [15]: 8.79
inhibition (Oryctolagus cuniculus [16]): Active
TIME (Oryctolagus cuniculus [17]): 2 h

CC[C@H](C)[C@H](NC(=O)[C@H](Cc1ccc(O)cc1)NC(=O)[C@@H](NC(=O)[C@H](CCCNC(=N)N)NC(=O)CNC)C(C)C)C(=O)N[C@@H](Cc1cnc[nH]1)C(=O)N1CCC[C@H]1C(=O)NC(C)(C)C(=O)O
Activity (Rattus norvegicus [1]): 0.52%
Activity (Rattus norvegicus [3]): 11 mmHg
Activity (Rattus norvegicus [5]): 13.16 mmHg
Activity (Rattus norvegicus [7]): 16.6 mmHg
Ratio (Rattus norvegicus [9]): 19.76
Rf [10]: 0.46
Rf [25]: 0.5
Rf [18]: 0.62
Rf [12]: 0.26
Rf [13]: 0.22
Activity (Oryctolagus cuniculus [14]): 0%
pA2 [15]: 8.7
inhibition (Oryctolagus cuniculus [16]): Active
TIME (Oryctolagus cuniculus [17]): 2 h
